Laboratory results taken from ChEMBL document CHEMBL1135606, “Synthesis, stability, and antimalarial activity of new hydrolytically stable and water-soluble (+)-deoxoartelinic acid” (J Med Chem, 2002).
≈ marks a conversion by molar mass, not a printed value.

How the values were obtained:
Mus musculus [1] = experiment: In vivo antimalarial activity against Plasmodium chabaudi in mice (Mus musculus) and its survival was reported; assay type: functional
Mus musculus [2] = experiment: Percent of infected erythrocytes in Blood schizonticidal activity against Plasmodium chabaudi in mice at a concentration of 10 mg/kg/day on day 3; assay type: functional
Mus musculus [3] = experiment: Percent of infected erythrocytes in Blood schizonticidal activity against Plasmodium chabaudi in mice at a concentration of 10 mg/kg/day on day 5; assay type: functional
Procedure, shortened: (§1)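 Female BALB/c mice (18–20 g, SPF), groups of five, infected iv on day 1 with 1 × 10^7 P. chabaudi ANKA-infected erythrocytes. Dosing ip began 2 h post-inoculation, once daily for 4 days, at 10 mg/kg/day in 10% DMSO/PBS. On day 5, Giemsa-stained smears; ≥1000 red cells counted; % infected erythrocytes per mouse, compared with controls.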

Mus musculus [4] = experiment: Percent of infected erythrocytes in Blood schizonticidal activity against Plasmodium chabaudi in mice at a concentration of 10 mg/kg/day on day 4; assay type: functional; procedure, shortened: as §1
Plasmodium falciparum [5] = experiment: In vitro antimalarial activity against chloroquine-resistant Plasmodium falciparum K1; assay type: functional; details: read-out: ED50 (the source's name)
Procedure, shortened: (§2)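 Asexual P. falciparum (3D7 or K1) in A+ erythrocytes, RPMI 1640, 5% hematocrit, 37 °C, 5% CO2. Synchronized ring stages at 1% parasitemia. Triplicate 3-fold dilutions from a final top concentration of 30 µg/mL. 24 h incubation, then [3H]-hypoxanthine (0.1 µCi/well) for a further 24 h. Incorporation read by scintillation counting; ED50 from curve fitting.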

Mus musculus [6] = experiment: In vivo antimalarial activity against Plasmodium chabaudi in mice (Mus musculus) and its survival rate reported; assay type: functional
Mus musculus [7] = experiment: Percent of infected erythrocytes in Blood schizonticidal activity against Plasmodium chabaudi in mice at a concentration of 10 mg/kg/day on day 1; assay type: functional; procedure, shortened: as §1
Mus musculus [8] = experiment: Percent of infected erythrocytes in Blood schizonticidal activity against Plasmodium chabaudi in mice at a concentration of 10 mg/kg/day on day 2; assay type: functional
Plasmodium falciparum [9] = experiment: In vitro antimalarial activity against chloroquine-sensitive Plasmodium falciparum 3D7; assay type: functional; details: read-out: ED50 (the source's name); procedure, shortened: as §2
[10] = Half life was reported; assay type: ADME
Procedure, shortened: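 Simulated stomach acid stability: compound at 1 mg/mL in 0.01 N HCl, pH 2.0, sealed, 37 °C. Acetal-type compounds sampled at 0–1400 min; non-acetal-type at 2–14 days. Remaining drug quantified by reverse-phase C-18 HPLC (ammonium acetate/acetonitrile, internal standard). Half-life from pseudo-first-order disappearance.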

SMILES	Survival (Mus musculus [1])	Infected erythrocytes (Mus musculus [2])	Infected erythrocytes (Mus musculus [3])	Infected erythrocytes (Mus musculus [4])	EC50 (Plasmodium falciparum [5])	Survival rate (Mus musculus [6])	Infected erythrocytes (Mus musculus [7])	Infected erythrocytes (Mus musculus [8])	EC50 (Plasmodium falciparum [9])	half-life [10]
CCN(CC)CCCC(C)Nc1ccnc2cc(Cl)ccc12 (stereo not drawn) [CHLOROQUINE]	0	62.1%	81.3%	82.4%	220 ng/mL (≈ 688 nM)	0%	65%	71.3%	8 ng/mL (≈ 25 nM)	–
C[C@H]1[C@H](OC(=O)CCC(=O)O)O[C@@H]2O[C@@]3(C)CC[C@H]4[C@H](C)CC[C@@H]1[C@@]24OO3 [ARTESUNATE]	–	–	–	–	0.6 ng/mL (≈ 1.56 nM)	–	–	–	0.2 ng/mL (≈ 0.52 nM)	–
CCO[C@H]1O[C@@H]2O[C@@]3(C)CC[C@H]4[C@H](C)CC[C@@H]([C@H]1C)[C@@]24OO3 [ARTEMOTIL]	3	–	–	–	0.9 ng/mL (≈ 2.88 nM)	60%	–	–	0.2 ng/mL (≈ 0.64 nM)	11 h
C[C@@H]1CC[C@H]2[C@@H](C)C(=O)O[C@@H]3O[C@@]4(C)CC[C@@H]1[C@]32OO4 [ARTEMISININ]	–	–	–	–	0.7 ng/mL (≈ 2.48 nM)	–	–	–	2.9 ng/mL (≈ 10.3 nM)	–
C[C@H]1[C@@H](CCc2ccc(C(=O)O)cc2)O[C@@H]2O[C@]3(C)CC[C@H]4[C@H](C)CC[C@@H]1[C@@]24OO3	5	2.9%	0.3%	0.5%	0.6 ng/mL (≈ 1.44 nM)	100%	0.5%	0.5%	1.1 ng/mL (≈ 2.64 nM)	259 h
C[C@@H]1CC[C@H]2[C@@H](C)CO[C@@H]3O[C@]4(C)CC[C@@H]1[C@]32OO4 [DEOXOARTEMISININ]	–	–	–	–	–	–	–	–	–	245 h
C[C@@H]1[C@H](OCc2ccc(C(=O)O)cc2)O[C@@H]2O[C@@]3(C)CC[C@@H]4[C@@H](C)CC[C@@H]1[C@]24OO3 [ARTELINIC ACID]	–	–	–	–	1.4 ng/mL (≈ 3.35 nM)	–	–	–	4 ng/mL (≈ 9.56 nM)	13.1 h
CCCC[C@H]1O[C@@H]2O[C@]3(C)CC[C@H]4[C@H](C)CC[C@@H]([C@H]1C)[C@@]24OO3	–	–	–	–	–	–	–	–	–	187 h
